Measurements: publication PMC7557999 (ACS Omega, 2020)

Tests used:
[1] = biological target: T1, STEP (Homo sapiens, UniProt P54829); test: PTP activity assay; type: biochemical
T1 sequence (P54829 300-555 limits assumed): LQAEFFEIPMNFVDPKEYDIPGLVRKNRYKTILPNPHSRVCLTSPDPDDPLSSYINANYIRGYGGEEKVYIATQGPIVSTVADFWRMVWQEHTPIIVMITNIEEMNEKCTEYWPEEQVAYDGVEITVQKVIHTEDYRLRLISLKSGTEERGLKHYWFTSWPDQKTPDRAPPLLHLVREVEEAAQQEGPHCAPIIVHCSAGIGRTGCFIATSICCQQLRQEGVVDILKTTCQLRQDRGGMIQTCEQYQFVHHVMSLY
Method in brief: (§1)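 Human catalytic domains were His-tagged, expressed in E. coli BL21(DE3) with 0.4 mM IPTG overnight at 20 °C, and purified under native conditions. The pNPP hydrolysis buffer was 10 mM NaAc-HAc, 1 mM EDTA, 1 mM DTT, pH 5.5, with 0.1 vol % test compound or DMSO at 37 °C. A405 was read every 20 s for 30 min.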

[2] = tested on: c-JUN; test: Western blotting of c-JUN in MCF7 cells; type: cell-based, Human; details: MCF7 cells, 1.5, 7.5 and 15 μM, 24 h
Method in brief: (§2)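 MCF7 cells were treated for 24 h with 0, 1.5, 7.5 or 15 μM test compound. Lysates were immunoblotted with antibodies to c-JUN, p-ERK and total ERK, with GAPDH as internal control.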

[3] = biological target: T2, PTP1B (Homo sapiens, UniProt P18031); test: PTP activity assay; type: biochemical; details: for inhibition type (Lineweaver–Burk plot), PTP1B: Lineweaver–Burk plot analysis
T2 sequence (P18031 3-277 limits assumed): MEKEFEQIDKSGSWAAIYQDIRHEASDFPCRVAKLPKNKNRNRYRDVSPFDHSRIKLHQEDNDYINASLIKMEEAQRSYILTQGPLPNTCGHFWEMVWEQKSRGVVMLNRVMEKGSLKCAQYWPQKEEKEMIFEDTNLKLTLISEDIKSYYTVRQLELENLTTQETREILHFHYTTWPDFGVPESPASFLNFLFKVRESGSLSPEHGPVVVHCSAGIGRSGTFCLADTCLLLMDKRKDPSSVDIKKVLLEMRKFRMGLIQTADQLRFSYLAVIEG
Method in brief: as §1

[4] = tested on: MCF7 cells; test: MTT assay, MCF7 cell proliferation; type: cell-based; details: Homo sapiens, MCF7, 24 h, read-out: IC50, MCF7 cell proliferation
Method in brief: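 MCF7 cells were grown in DMEM or RPMI-1640 with 10% FBS at 37 °C and 5% CO2, then seeded in 96-well plates. Test compound was added at various amounts, with DMSO as vehicle, for 24 h. MTT (5 mg/mL stock) was added for 4 h, then SDS-HCl overnight. A570 was read and IC50 calculated by the plate reader. Values are mean ± SD of triplicate assays.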

[5] = biological target: T3, SHP1 (Homo sapiens, UniProt P29350); test: PTP activity assay; type: biochemical; details: for inhibition type (Lineweaver–Burk plot), SHP1: Lineweaver–Burk plot analysis
T3 sequence (P29350 244-515 limits assumed): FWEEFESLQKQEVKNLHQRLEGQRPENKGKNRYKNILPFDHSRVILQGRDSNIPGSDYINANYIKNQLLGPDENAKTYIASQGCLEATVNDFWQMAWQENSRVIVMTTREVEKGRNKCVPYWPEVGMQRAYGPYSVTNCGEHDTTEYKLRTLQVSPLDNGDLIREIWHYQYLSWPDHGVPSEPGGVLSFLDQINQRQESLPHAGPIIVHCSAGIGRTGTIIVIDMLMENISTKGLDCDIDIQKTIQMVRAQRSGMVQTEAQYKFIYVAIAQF
Method in brief: as §1

[6] = tested on: MCF7 cells; test: RNA sequencing assay of treated MCF7 cells; type: cell-based, Human; details: vs control, three repeats
Method in brief: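 MCF7 cells were treated with test compound alongside a control group, three repeats per group. Libraries were prepared with NEBNext Ultra and sequenced on an Illumina HiSeq. Differential expression used DESeq/Cuffdiff with cutoffs of log2 fold change >1 or […], Q value <0.05 and FPKM >1.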

[7] = tested on: MCF7 cells; test: Colony formation assay; type: cell-based, Human; details: 0.15, 0.45 and 0.75 μM, 6 days
[8] = tested on: p-ERK; test: Western blotting of ERK phosphorylation in MCF7 cells; type: cell-based, Human; details: MCF7 cells, 1.5, 7.5 and 15 μM, 24 h
Method in brief: as §2

[9] = biological target: T4, SHP2 (Homo sapiens, UniProt Q06124); test: PTP activity assay; type: biochemical; details: for inhibition type (Lineweaver–Burk plot), SHP2: Lineweaver–Burk plot analysis
T4 sequence (Q06124 247-517 limits assumed): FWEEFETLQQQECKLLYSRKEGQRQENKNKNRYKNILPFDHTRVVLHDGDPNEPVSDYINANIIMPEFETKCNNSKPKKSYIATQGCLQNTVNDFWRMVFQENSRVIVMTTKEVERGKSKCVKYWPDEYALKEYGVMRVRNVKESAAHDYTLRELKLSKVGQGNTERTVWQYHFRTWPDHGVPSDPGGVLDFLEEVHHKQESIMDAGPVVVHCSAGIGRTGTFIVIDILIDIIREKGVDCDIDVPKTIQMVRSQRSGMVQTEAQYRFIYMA
Method in brief: as §1

[10] = biological target: T5, LYP (Homo sapiens, UniProt Q9Y2R2); test: PTP activity assay; type: biochemical
T5 sequence (Q9Y2R2 24-289 limits assumed): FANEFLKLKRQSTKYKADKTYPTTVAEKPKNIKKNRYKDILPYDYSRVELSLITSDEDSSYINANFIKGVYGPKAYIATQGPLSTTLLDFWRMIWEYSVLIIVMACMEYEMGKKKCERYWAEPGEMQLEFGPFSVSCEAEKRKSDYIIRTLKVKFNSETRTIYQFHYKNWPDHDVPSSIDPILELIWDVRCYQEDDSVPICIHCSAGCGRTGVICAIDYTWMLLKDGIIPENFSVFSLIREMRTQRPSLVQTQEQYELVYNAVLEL
Method in brief: as §1

SMILES | IC50 [1] [µM] | JUN protein expression (western blot) [2] | IC50 [3] [µM] | inhibition type (Lineweaver–Burk plot), PTP1B [3] | IC50 [4] [µM] | IC50 [5] [µM] | inhibition type (Lineweaver–Burk plot), SHP1 [5] | CXCL2 log 2 fold change [6] | CXCL3 log 2 fold change [6] | CXCL8 log 2 fold change [6] | CXCL10 log 2 fold change [6] | DDIT3 log 2 fold change [6] | GADD45A log 2 fold change [6] | IFI16 log 2 fold change [6] | IFI27 log 2 fold change [6] | IL1A log 2 fold change [6] | IL1B log 2 fold change [6] | IL6 log 2 fold change [6] | IL18 log 2 fold change [6] | IL24 log 2 fold change [6] | other results
CC(=O)OC[C@]12Oc3c(-c4ccc(O)c5c4O[C@@]4(COC(C)=O)C(=C(O)C[C@@H](C)[C@H]4OC(C)=O)C5=O)ccc(O)c3C(=O)C1=C(O)C[C@@H](C)[C@H]2OC(C)=O [PXA, Phomoxanthone A] | > 150 | upregulated the JUN protein expression | 13 ± 1.13 | noncompetitive inhibitors | 16.4 ± 1.96 | 36.5 ± 2.02 | competitive inhibitors | 3.24 | 1.65 | 5.45 | 6.84 | 2.87 | 1.41 | 1.18 | 4.22 | 4.78 | 3.30 | 4.00 | 1.78 | 6.37 | IL32 log 2 fold change [6]: 1.57; IL33 log 2 fold change [6]: 4.45; IRF1 log 2 fold change [6]: 1.50; IRF7 log 2 fold change [6]: 2.76; JUN log 2 fold change [6]: 3.32; NFKB2 log 2 fold change [6]: 1.62; RELB log 2 fold change [6]: 2.43; XAF1 log 2 fold change [6]: 4.83; colony formation of MCF7 cells [7]: significantly reduced the colony formation; ERK phosphorylation (western blot) [8]: increased ERK phosphorylation; IC50 [9]: 20.5 ± 4.45 µM; inhibition type (Lineweaver–Burk plot), SHP2 [9]: noncompetitive inhibitors; IC50 [10]: > 150 µM
CC(=O)OC[C@]12Oc3ccc(-c4ccc(O)c5c4O[C@@]4(COC(C)=O)C(=C(O)C[C@@H](C)[C@H]4OC(C)=O)C5=O)c(O)c3C(=O)C1=C(O)C[C@@H](C)[C@H]2OC(C)=O [PXB, Phomoxanthone B] | > 150 | upregulated the JUN protein expression | 14.3 ± 2.2 | noncompetitive inhibitors | 16.2 ± 2.59 | 32.1 ± 3.74 | competitive inhibitors | 3.19 | 1.58 | 5.22 | 5.96 | 2.92 | 1.39 | 1.15 | 4.02 | 4.87 | 3.23 | 3.98 | 1.73 | 7.08 | IL32 log 2 fold change [6]: 1.56; IL33 log 2 fold change [6]: 4.82; IRF1 log 2 fold change [6]: 1.34; IRF7 log 2 fold change [6]: 2.53; JUN log 2 fold change [6]: 3.16; NFKB2 log 2 fold change [6]: 1.69; RELB log 2 fold change [6]: 2.51; XAF1 log 2 fold change [6]: 4.41; colony formation of MCF7 cells [7]: significantly reduced the colony formation; ERK phosphorylation (western blot) [8]: increased ERK phosphorylation; IC50 [9]: 11.9 ± 3.02 µM; inhibition type (Lineweaver–Burk plot), SHP2 [9]: noncompetitive inhibitors; IC50 [10]: > 150 µM
O=c1[nH]cc(F)c(=O)[nH]1 [5-fluorouracil, reference compound] | – | – | – | – | 25.1 ± 8.8 | – | – | – | – | – | – | – | – | – | – | – | – | – | – | – | –
